# Legend:
# Type in all cases: functional
# NCI-H226 = assay: Cytotoxicity against human NCI-H226 cells assessed as growth inhibition after 48 hrs by SRB assay
# Procedure, shortened: (§1)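 NCI 60-cell-line screen, five-dose stage: each cell line exposed for 48 h to five concentrations spanning five log steps; cellular protein measured by sulforhodamine B colorimetry. A time-zero cell control and plates without drug are used to derive GI50, TGI and LC50 from log-concentration dose-response curves.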
# SW-620 = assay: Cytotoxicity against human SW620 cells assessed as growth inhibition after 48 hrs by SRB assay
# Procedure, shortened: (§2)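 NCI 60-cell-line screen, two stages. Five-dose testing at […]. Cellular protein measured by sulforhodamine B colorimetry after 48 h drug exposure. A time-zero control and drug-free plates are used to derive GI50, TGI and LC50 from dose-response curves plotted as log10 concentration per cell line.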
# COLO 205 = assay: Cytotoxicity against human COLO205 cells assessed as growth inhibition after 48 hrs by SRB assay
# Procedure, shortened: (§3)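 NCI 60-cell-line five-dose screen at […]. Drug exposure was 48 h, followed by sulforhodamine B protein staining. GI50, TGI and LC50 were calculated against a time-zero control and untreated plates, with dose–response curves plotted from log10 concentration.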
# OVCAR-8 = assay: Cytotoxicity against human OVCAR8 cells assessed as growth inhibition after 48 hrs by SRB assay; procedure, shortened: as §1
# NCI-H460 = assay: Cytotoxicity against human NCI-H460 cells assessed as growth inhibition after 48 hrs by SRB assay; procedure, shortened: as §1
# NCI-H522 = assay: Cytotoxicity against human NCI-H522 cells assessed as growth inhibition after 48 hrs by SRB assay; procedure, shortened: as §1
# SF-539 = assay: Cytotoxicity against human SF539 cells assessed as growth inhibition after 48 hrs by SRB assay; procedure, shortened: as §1
# SK-OV-3 = assay: Cytotoxicity against human SKOV3 cells assessed as growth inhibition after 48 hrs by SRB assay; procedure, shortened: as §1
# [1] = (§4) Cytotoxicity against human UACC257 cells assessed as growth inhibition after 48 hrs by SRB assay; conditions: UACC-257, 48 h; procedure, shortened: as §2
# UACC-257 = assay: as §4; procedure, shortened: as §2
# HT-29 [2] = assay: Cytotoxicity against human HT-29 cells assessed as cell growth at 10 uM after 48 hrs by SRB assay; conditions: HT-29, 48 h, read-out: Activity
# OVCAR-3 [3] = assay: Cytotoxicity against human OVCAR3 cells assessed as cell growth at 10 uM after 48 hrs by SRB assay; conditions: OVCAR-3, 48 h, read-out: Activity
# Procedure, shortened: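 First stage of the NCI 60 human tumour cell line screen: a single dose is tested against every line. Cell growth is read as cellular protein by sulforhodamine B colorimetry after 48 h of drug exposure, with reference to a time-zero control and to untreated plates.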
# HT-29 [4] = assay: Cytotoxicity against human HT-29 cells assessed as growth inhibition after 48 hrs by SRB assay; procedure, shortened: as §3
# Malme-3M = assay: Cytotoxicity against human MALME-3M cells assessed as growth inhibition after 48 hrs by SRB assay; procedure, shortened: as §3
# [5] = (§5) Cytotoxicity against human EKVX cells assessed as growth inhibition after 48 hrs by SRB assay; procedure, shortened: as §3
# EKVX = assay: as §5; procedure, shortened: as §3
# NCI-H322M = assay: Cytotoxicity against human NCI-H322M cells assessed as growth inhibition after 48 hrs by SRB assay; procedure, shortened: as §1
# U-251 = assay: Cytotoxicity against human U251 cells assessed as growth inhibition after 48 hrs by SRB assay; procedure, shortened: as §2
# RPMI-8226 = assay: Cytotoxicity against human RPMI8226 cells assessed as growth inhibition after 48 hrs by SRB assay; procedure, shortened: as §1
# UACC-62 = assay: Cytotoxicity against human UACC62 cells assessed as growth inhibition after 48 hrs by SRB assay; procedure, shortened: as §2
# SF-268 = assay: Cytotoxicity against human SF268 cells assessed as growth inhibition after 48 hrs by SRB assay; procedure, shortened: as §1
# [6] = (§6) Cytotoxicity against human NCI-ADR-RES cells assessed as growth inhibition after 48 hrs by SRB assay; procedure, shortened: as §1
# NCI/ADR-RES = assay: as §6; procedure, shortened: as §1
# [7] = (§7) Cytotoxicity against human OVCAR5 cells assessed as growth inhibition after 48 hrs by SRB assay; conditions: OVCAR-5, 48 h; procedure, shortened: as §1
# OVCAR-5 = assay: as §7; procedure, shortened: as §1
# OVCAR-3 [8] = assay: Cytotoxicity against human OVCAR3 cells assessed as growth inhibition after 48 hrs by SRB assay; procedure, shortened: as §1
# CCRF-CEM = assay: Cytotoxicity against human CCRF-CEM cells assessed as growth inhibition after 48 hrs by SRB assay; procedure, shortened: as §3
# LOX IMVI = assay: Cytotoxicity against human LOXIMVI cells assessed as growth inhibition after 48 hrs by SRB assay; procedure, shortened: as §3
# DU-145 = assay: Cytotoxicity against human DU145 cells assessed as growth inhibition after 48 hrs by SRB assay; procedure, shortened: as §3
compound,measurement,setting,value
CN(C)CCCSc1nc2ccc3c(c2[nH]1)C(=O)c1ccccc1C3=O,growth inhibition (GI),NCI-H226,Dose-dependent effect
same,TGI,"NCI-H226; NCI-H226, 48 h",22.1 µM
same,growth inhibition (GI),SW-620,Dose-dependent effect
same,GI50,"SW-620; SW-620, 48 h",1.99 µM
same,TGI,"SW-620; SW-620, 48 h",6.29 µM
same,growth inhibition (GI),COLO 205,Dose-dependent effect
same,GI50,"COLO 205; COLO 205, 48 h",3.41 µM
same,TGI,"COLO 205; COLO 205, 48 h",17.1 µM
same,growth inhibition (GI),OVCAR-8,Dose-dependent effect
same,GI50,"OVCAR-8; OVCAR-8, 48 h",6.12 µM
same,TGI,"OVCAR-8; OVCAR-8, 48 h",21.5 µM
same,growth inhibition (GI),NCI-H460,Dose-dependent effect
same,TGI,"NCI-H460; NCI-H460, 48 h",12.8 µM
same,growth inhibition (GI),NCI-H522,Dose-dependent effect
same,GI50,"NCI-H522; NCI-H522, 48 h",12.2 µM
same,TGI,"NCI-H522; NCI-H522, 48 h",24.9 µM
same,CC50,"NCI-H522; NCI-H522, 48 h, read-out: LC50 (the source's name)",50.5 µM
same,growth inhibition (GI),SF-539,Dose-dependent effect
same,GI50,"SF-539; SF-539, 48 h",10.9 µM
same,TGI,"SF-539; SF-539, 48 h",22.7 µM
same,CC50,"SF-539; SF-539, 48 h, read-out: LC50 (the source's name)",47.7 µM
same,growth inhibition (GI),SK-OV-3,Dose-dependent effect
same,GI50,"SK-OV-3; SK-OV-3, 48 h",1.72 µM
same,TGI,"SK-OV-3; SK-OV-3, 48 h",20.7 µM
same,GI50,[1],19.8 µM
same,TGI,[1],34.1 µM
same,growth inhibition (GI),UACC-257,Dose-dependent effect
same,growth at 10 µM,HT-29 [2],17.8%
same,growth at 10 µM,OVCAR-3 [3],59.3%
same,growth inhibition (GI),HT-29 [4],Dose-dependent effect
same,GI50,"HT-29 [4]; HT-29, 48 h",1.04 µM
same,TGI,"HT-29 [4]; HT-29, 48 h",2.61 µM
same,CC50,"HT-29 [4]; HT-29, 48 h, read-out: LC50 (the source's name)",6.53 µM
same,GI50,Malme-3M,13.9 µM
same,TGI,Malme-3M,27 µM
same,growth inhibition (GI),Malme-3M,Dose-dependent effect
same,CC50,Malme-3M; read-out: LC50 (the source's name),52.4 µM
same,GI50,[5],4.2 µM
same,TGI,[5],20.1 µM
same,growth inhibition (GI),EKVX,Dose-dependent effect
same,GI50,NCI-H322M,0.72 µM
same,TGI,NCI-H322M,20.6 µM
same,growth inhibition (GI),NCI-H322M,Dose-dependent effect
same,growth inhibition (GI),U-251,Dose-dependent effect
same,GI50,"U-251; U-251, 48 h",10.1 µM
same,TGI,"U-251; U-251, 48 h",22 µM
same,CC50,"U-251; U-251, 48 h, read-out: LC50 (the source's name)",48 µM
same,growth inhibition (GI),RPMI-8226,Dose-dependent effect
same,GI50,"RPMI-8226; RPMI-8226, 48 h",1.25 µM
same,TGI,"RPMI-8226; RPMI-8226, 48 h",4.62 µM
same,growth inhibition (GI),UACC-62,Dose-dependent effect
same,GI50,"UACC-62; UACC-62, 48 h",10.8 µM
same,TGI,"UACC-62; UACC-62, 48 h",23 µM
same,growth inhibition (GI),SF-268,Dose-dependent effect
same,GI50,"SF-268; SF-268, 48 h",4.34 µM
same,TGI,"SF-268; SF-268, 48 h",17.7 µM
same,GI50,[6],5.11 µM
same,TGI,[6],21.5 µM
same,growth inhibition (GI),NCI/ADR-RES,Dose-dependent effect
same,GI50,[7],12.7 µM
same,TGI,[7],25.9 µM
same,growth inhibition (GI),OVCAR-5,Dose-dependent effect
same,growth inhibition (GI),OVCAR-3 [8],Dose-dependent effect
same,GI50,"OVCAR-3 [8]; OVCAR-3, 48 h",3.73 µM
same,TGI,"OVCAR-3 [8]; OVCAR-3, 48 h",18.2 µM
same,GI50,CCRF-CEM,1.29 µM
same,TGI,CCRF-CEM,4.36 µM
same,growth inhibition (GI),CCRF-CEM,Dose-dependent effect
same,GI50,LOX IMVI,1.36 µM
same,TGI,LOX IMVI,3 µM
same,growth inhibition (GI),LOX IMVI,Dose-dependent effect
same,growth inhibition (GI),DU-145,Dose-dependent effect
same,GI50,"DU-145; DU-145, 48 h",2.38 µM
same,TGI,"DU-145; DU-145, 48 h",12.9 µM
same,CC50,"DU-145; DU-145, 48 h, read-out: LC50 (the source's name)",35.9 µM
